Measured values taken from ChEMBL document CHEMBL5046304, “Novel Pyridazin-3(2H)-one-Based Guanidine Derivatives as Potential DNA Minor Groove Binders with Anticancer Activity” (ACS Med Chem Lett, 2022).

Key:
Salmon testes DNA = test: Binding affinity to salmon sperm DNA assessed as thermal stability by measuring change in melting temperature at 15 uM at pH 7 by spectrophotometric analysis; format: nucleic-acid assay; settings: Salmo salar
A2780 [1] = test: Cytotoxicity against human A2780 cells assessed as reduction in cell viability measured after 96 hrs by MTT assay; format: functional, cell-based; settings: A2780, 96 h
NCI-H460 = test: Cytotoxicity against human NCI-H460 cells assessed as reduction in cell viability at 100 uM after […] by MTT assay; format: functional
Method in brief: (§1)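 Percentage inhibition of cell viability; values are means of three experiments.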

A2780 [2] = test: Cytotoxicity against human A2780 cells assessed as reduction in cell viability at 100 uM after 96 hrs by MTT assay; format: functional; method in brief: as §1
MCF7 = test: Cytotoxicity against human MCF7 cells assessed as reduction in cell viability at 100 uM after 96 hrs by MTT assay; format: functional; method in brief: as §1

ΔTm (Salmon testes DNA)	SMILES	IC50 (A2780 [1])	inhibition at 100 µM (NCI-H460)	inhibition at 100 µM (A2780 [2])	inhibition at 100 µM (MCF7)
1.1 °C	N=C(N)NCc1ccc(Cn2nccc(CNC(=N)N)c2=O)cc1				
	Cc1cc(=O)n(Cc2ccc(CCl)cc2)nc1CNC(=N)N	> 100 µM	7%	54%	25%
	Cn1nccc(CNC(=N)N)c1=O		1%	18%	1%
	Cn1ncc(CNC(=N)N)cc1=O		13%	24%	2%
	Cc1cc(=O)n(Cc2ccc(CF)cc2)nc1CNC(=N)N		5%	34%	13%
	Cc1cc(=O)n(C)nc1CNC(=N)N		2%	20%	12%
1.2 °C	Cc1cc(=O)n(Cc2ccc(CNC(=N)N)cc2)nc1CNC(=N)N	21 µM	34%	59%	22%
1.2 °C	N=C(N)NCc1ccc(Cn2ncc(CNC(=N)N)cc2=O)cc1		35%	33%	23%
	N=C(N)NCc1ccnn(Cc2ccccc2)c1=O		15%	41%	46%
	COCc1ccc(Cn2nccc(CNC(=N)N)c2=O)cc1		1%	38%	
	Cc1cc(=O)n(Cc2ccccc2)nc1CNC(=N)N		2%	23%	18%
	Cn1nc(CNC(=N)N)ccc1=O		4%	11%	20%
	N=C(N)NCc1cnn(Cc2ccccc2)c(=O)c1		1%	40%	13%
1.4 °C	N=C(N)NCc1ccc(Cn2nc(CNC(=N)N)ccc2=O)cc1				
